In ChEMBL document CHEMBL4433236, “Synthesis and structure activity relationships of a series of 4-amino-1H-pyrazoles as covalent inhibitors of CDK14” (Bioorg Med Chem Lett, 2019):
The source made the active and inactive calls. No cut-off for these calls is given here.

Assays:
[1] = target: T1, Cyclin-dependent kinase 14 (Homo sapiens, UniProt O94921); experiment: Inhibition of FLAG-tagged CDK14 (unknown origin) expressed in human HEK293 cells assessed as blocking of CDK14 pulldown at 500 to 1000 nM incubated for 4 hrs by biotinylated JNK-IN- based pull down assay; type: cell-based
T1 sequence (O94921 whole entry): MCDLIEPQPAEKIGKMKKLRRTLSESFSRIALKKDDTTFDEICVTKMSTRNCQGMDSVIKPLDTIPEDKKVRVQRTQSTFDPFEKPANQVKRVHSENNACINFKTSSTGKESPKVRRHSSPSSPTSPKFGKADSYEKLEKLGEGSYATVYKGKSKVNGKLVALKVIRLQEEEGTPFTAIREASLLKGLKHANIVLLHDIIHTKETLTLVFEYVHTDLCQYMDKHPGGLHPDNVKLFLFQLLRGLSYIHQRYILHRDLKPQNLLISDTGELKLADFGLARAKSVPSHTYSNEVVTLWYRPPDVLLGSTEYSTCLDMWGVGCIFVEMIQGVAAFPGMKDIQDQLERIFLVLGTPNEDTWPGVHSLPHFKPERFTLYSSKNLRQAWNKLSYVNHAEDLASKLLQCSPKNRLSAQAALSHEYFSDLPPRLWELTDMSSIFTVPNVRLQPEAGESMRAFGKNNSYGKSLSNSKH
In short: (§1)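 Cells were treated with compound at various doses for 4 h and then lysed. Lysates were incubated with biotinylated JNK-IN-7 and captured on streptavidin-coated beads. CDK14 capture was detected by western blot.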

[2] = target: T1, Cyclin-dependent kinase 14; experiment: Inhibition of FLAG-tagged CDK14 (unknown origin) expressed in human HEK293 cells assessed as blocking of CDK14 pulldown incubated for 4 hrs by biotinylated JNK-IN- based pull down assay; type: cell-based; in short: as §1
HCT-116 = experiment: Antiproliferative activity against human HCT116 cells assessed as reduction in cell viability after 72 hrs by cell titer glo-based luminescence assay; type: functional; conditions: HCT-116, 72 h
[3] = target: Cyclin-dependent kinase 14/Cyclin-Y (Homo sapiens, UniProt O94921); experiment: Inhibition of recombinant GST-tagged human full length CDK14/cyclin Y (2 to end residues) preincubated for 30 mins by Lantha screen eu binding assay; type: protein-complex assay
Sequence of Cyclin-dependent kinase 14/Cyclin-Y (O94921 whole entry): as above
Sequence of Cyclin-dependent kinase 14/Cyclin-Y (Q8ND76 whole entry, further chain): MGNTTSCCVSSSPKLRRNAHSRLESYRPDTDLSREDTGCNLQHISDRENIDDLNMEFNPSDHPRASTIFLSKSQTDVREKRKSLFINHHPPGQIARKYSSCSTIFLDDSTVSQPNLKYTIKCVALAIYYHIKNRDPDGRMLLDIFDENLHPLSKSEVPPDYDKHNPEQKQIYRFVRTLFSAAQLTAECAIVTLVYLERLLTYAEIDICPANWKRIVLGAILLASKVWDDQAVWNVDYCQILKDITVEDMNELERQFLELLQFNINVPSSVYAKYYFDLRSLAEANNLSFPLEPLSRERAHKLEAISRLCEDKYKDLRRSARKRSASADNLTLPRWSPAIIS
In short: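 CDK14 binding was measured in a LanthaScreen binding assay. IC50 is the average of three replicates, reported ± standard error.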

[4] = target: T1, Cyclin-dependent kinase 14; experiment: Inhibition of FLAG-tagged CDK14 (unknown origin) expressed in human HEK293 cells assessed as blocking of CDK14 pulldown up to 1000 nM incubated for 4 hrs by biotinylated JNK-IN- based pull down assay; type: cell-based; in short: as §1
CDK2/Cyclin-Y = CDK2/Cyclin-Y (Homo sapiens, UniProt P24941+Q8ND76); experiment: Inhibition of recombinant NanoLuc-tagged CDK2/cyclin Y expressed in human HCT116 cells at 1 uM incubated for 20 to 24 hrs by NanoBRET assay; type: cell-based
[5] = target: Cyclin-dependent kinase 16 (Homo sapiens) (UniProt Q00536); experiment: Inhibition of CDK16 in human HCT116 cells at 1 uM incubated for 4 hrs by KINATIV live cell profiling protocol based assay
Sequence of Cyclin-dependent kinase 16 (Homo sapiens) (Q00536 whole entry): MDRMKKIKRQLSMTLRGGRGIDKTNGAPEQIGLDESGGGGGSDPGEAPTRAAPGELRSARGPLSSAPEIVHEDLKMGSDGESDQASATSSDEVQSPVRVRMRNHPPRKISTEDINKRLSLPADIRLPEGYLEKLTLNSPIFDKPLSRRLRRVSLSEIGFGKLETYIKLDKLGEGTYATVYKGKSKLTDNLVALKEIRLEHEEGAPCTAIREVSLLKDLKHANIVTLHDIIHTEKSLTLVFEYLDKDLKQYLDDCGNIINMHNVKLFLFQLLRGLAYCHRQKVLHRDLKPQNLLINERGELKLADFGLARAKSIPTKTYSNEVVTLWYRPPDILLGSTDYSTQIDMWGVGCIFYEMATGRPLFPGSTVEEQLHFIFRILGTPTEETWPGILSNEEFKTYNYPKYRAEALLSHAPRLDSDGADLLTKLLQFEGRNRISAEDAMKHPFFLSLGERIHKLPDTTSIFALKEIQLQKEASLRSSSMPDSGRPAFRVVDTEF
In short: (§2)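 Cellular kinase selectivity was profiled on the KiNativ platform, with compounds tested at 1 μM.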

[6] = target: Cyclin-dependent kinase 17 (Homo sapiens) (UniProt Q00537); experiment: Inhibition of CDK17 in human HCT116 cells at 1 uM incubated for 4 hrs by KINATIV live cell profiling protocol based assay; in short: as §2
Sequence of Cyclin-dependent kinase 17 (Homo sapiens) (Q00537 whole entry, looked up): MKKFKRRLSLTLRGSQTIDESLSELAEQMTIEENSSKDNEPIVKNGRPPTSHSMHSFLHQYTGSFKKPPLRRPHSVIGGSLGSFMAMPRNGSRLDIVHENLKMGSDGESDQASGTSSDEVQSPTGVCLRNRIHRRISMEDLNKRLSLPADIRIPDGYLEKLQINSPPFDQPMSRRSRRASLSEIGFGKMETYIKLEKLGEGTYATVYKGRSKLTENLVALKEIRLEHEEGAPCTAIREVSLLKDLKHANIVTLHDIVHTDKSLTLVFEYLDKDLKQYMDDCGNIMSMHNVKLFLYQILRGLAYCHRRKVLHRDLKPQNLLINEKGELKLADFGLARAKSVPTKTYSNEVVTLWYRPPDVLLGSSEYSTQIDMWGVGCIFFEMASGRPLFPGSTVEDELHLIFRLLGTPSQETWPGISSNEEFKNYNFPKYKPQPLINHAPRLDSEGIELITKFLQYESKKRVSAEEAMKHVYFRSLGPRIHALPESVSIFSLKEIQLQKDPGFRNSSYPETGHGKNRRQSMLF

[7] = target: Cyclin-dependent kinase 18 (Homo sapiens) (UniProt Q07002); experiment: Inhibition of CDK18 in human HCT116 cells at 1 uM incubated for 4 hrs by KINATIV live cell profiling protocol based assay; in short: as §2
Sequence of Cyclin-dependent kinase 18 (Homo sapiens) (Q07002 whole entry): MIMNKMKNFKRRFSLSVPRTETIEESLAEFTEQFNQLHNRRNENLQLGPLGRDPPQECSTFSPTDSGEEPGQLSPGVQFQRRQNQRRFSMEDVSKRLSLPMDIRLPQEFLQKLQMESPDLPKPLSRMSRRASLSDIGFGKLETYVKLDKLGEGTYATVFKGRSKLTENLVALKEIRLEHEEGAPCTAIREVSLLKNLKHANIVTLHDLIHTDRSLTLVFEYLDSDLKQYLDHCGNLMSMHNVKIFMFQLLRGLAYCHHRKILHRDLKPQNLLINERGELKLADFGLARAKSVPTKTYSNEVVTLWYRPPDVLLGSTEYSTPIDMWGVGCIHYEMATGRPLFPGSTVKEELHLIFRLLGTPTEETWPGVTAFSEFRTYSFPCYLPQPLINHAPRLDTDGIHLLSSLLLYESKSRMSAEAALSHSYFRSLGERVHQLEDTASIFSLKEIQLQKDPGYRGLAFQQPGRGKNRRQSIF

CN(C)C/C=C/C(=O)Nc1cccc(C(=O)Nc2ccc(NC(=O)c3n[nH]cc3NC(=O)c3c(Cl)cccc3Cl)cc2)c1
inhibition [1]: Active
IC50 [2]: 1 µM
IC50 (HCT-116): 0.038 µM

CN(C)CC/C=C/C(=O)Nc1ccc(S(=O)(=O)N2CC[C@@H](NC(=O)c3n[nH]cc3NC(=O)c3c(Cl)cccc3Cl)C2)cc1
IC50 [3]: 0.041 µM
inhibition [4]: Active
IC50 [2]: > 1 µM
IC50 (HCT-116): > 10 µM

CN(C)C/C=C/C(=O)Nc1cccc(S(=O)(=O)N2CCC(NC(=O)c3n[nH]cc3NC(=O)c3ccccc3)CC2)c1
IC50 [3]: 0.003 µM
IC50 [2]: 1 µM
IC50 (HCT-116): 0.44 µM

Cc1cc(NC(=O)c2cccc(NC(=O)/C=C/CN(C)C)c2)ccc1NC(=O)c1n[nH]cc1NC(=O)c1c(Cl)cccc1Cl
IC50 [3]: > 1 µM
IC50 (HCT-116): 0.32 µM

CN(C)C/C=C/C(=O)Nc1cccc(S(=O)(=O)N2CCC(NC(=O)c3n[nH]cc3NC(=O)c3c(Cl)cc(Cl)cc3Cl)CC2)c1
IC50 (CDK2/Cyclin-Y): 0.256 µM
inhibition [5]: > 90%
inhibition [6]: > 75%
IC50 (HCT-116): 1.14 to 5.9 µM
inhibition [7]: > 75%

C=CC(=O)Nc1cccc(C(=O)N2CCC(NC(=O)c3n[nH]cc3NC(=O)c3c(Cl)cccc3Cl)CC2)c1
IC50 [3]: 0.045 µM
inhibition [1]: Active
IC50 (HCT-116): 0.032 µM

C=CC(=O)Nc1cccc(C(=O)Nc2ccc(NC(=O)c3n[nH]cc3NC(=O)c3c(Cl)cccc3Cl)c(C)c2)c1
IC50 [3]: > 1 µM
